According to ChEMBL document CHEMBL4138150, “Quinoline derivatives bearing pyrazole moiety: Synthesis and biological evaluation as possible antibacterial and antifungal agents” (2018):
≈ marks a conversion by molar mass, not a printed value.

Key:
Assay type in all cases: functional
Staphylococcus aureus [1] = experiment: Antimicrobial activity against Staphylococcus aureus RCMB 010027 assessed as diameter of zone inhibition at 5 mg/ml after 24 hrs by agar well diffusion assay; conditions: RCMB 010027, 24 h, read-out: DIZ
Outline: (§1)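 Agar well diffusion: 100 µL of 1 x10^8 CFU/mL bacteria was spread on nutrient agar. 10 mm wells received 100 µL of compound at 5 mg/mL in DMSO, or ampicillin or gentamycin standards at 1 mg/mL. DMSO served as negative control. Plates were incubated 24 h at 37 °C. Inhibition zone diameter (mm) was measured as the mean of triplicates.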

[2] = test system: Staphylococcus epidermidis; experiment: Antimicrobial activity against Staphylococcus epidermidis RCMB 010024 assessed as diameter of zone inhibition at 5 mg/ml after 24 hrs by agar well diffusion assay; conditions: RCMB 010024, 24 h, read-out: DIZ; outline: as §1
Bacillus subtilis [3] = experiment: Antimicrobial activity against Bacillus subtilis RCMB 010063 assessed as diameter of zone inhibition at 5 mg/ml after 24 hrs by agar well diffusion assay; conditions: RCMB 010063, 24 h, read-out: DIZ; outline: as §1
Proteus vulgaris [4] = experiment: Antimicrobial activity against Proteus vulgaris RCMB 010085 assessed as diameter of zone inhibition at 5 mg/ml after 24 hrs by agar well diffusion assay; conditions: RCMB 010085, 24 h, read-out: DIZ; outline: as §1
Klebsiella pneumoniae [5] = experiment: Antimicrobial activity against Klebsiella pneumoniae RCMB 010093 assessed as diameter of zone inhibition at 5 mg/ml after 24 hrs by agar well diffusion assay; conditions: RCMB 010093, 24 h, read-out: DIZ; outline: as §1
Shigella flexneri [6] = experiment: Antimicrobial activity against Shigella flexneri RCMB 0100542 assessed as diameter of zone inhibition at 5 mg/ml after 24 hrs by agar well diffusion assay; conditions: RCMB 0100542, 24 h, read-out: DIZ; outline: as §1
Aspergillus fumigatus [7] = experiment: Antimicrobial activity against Aspergillus fumigatus RCMB 02564 assessed as diameter of zone inhibition at 5 mg/ml after 72 hrs by agar well diffusion assay; conditions: RCMB 02564, 72 h, read-out: DIZ
Outline: (§2)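 Fungi (1 x10^6 CFU/mL, 100 µL) were spread on Sabouraud dextrose agar. 10 mm wells were loaded with 100 µL of test solution at 5 mg/mL in DMSO, or amphotericin B standard at 1 mg/mL. A DMSO negative control was included. Plates were incubated 72 h at 28 °C. Inhibition zone diameter (mm) was recorded as the average of triplicate runs.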

Aspergillus clavatus [8] = experiment: Antimicrobial activity against Aspergillus clavatus RCMB 02593 assessed as diameter of zone inhibition at 5 mg/ml after 72 hrs by agar well diffusion assay; conditions: RCMB 02593, 72 h, read-out: DIZ; outline: as §2
Candida albicans [9] = experiment: Antimicrobial activity against Candida albicans RCMB 05035 assessed as diameter of zone inhibition at 5 mg/ml after 72 hrs by agar well diffusion assay; conditions: RCMB 05035, 72 h, read-out: DIZ; outline: as §2
Staphylococcus aureus [10] = experiment: Antimicrobial activity against Staphylococcus aureus RCMB 010027 after overnight incubation by macro-tube dilution technique
Outline: (§3)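 Macro-tube twofold dilution following NCCLS guidance, run in nutrient broth. The first tube held 10 mg compound in 2.0 mL DMSO and was serially halved 1:1 into 1.0 mL broth through tube 14; tube 15 was the control. The inoculum was suspended to turbidity in 5.0 mL broth, 0.2 mL was diluted into 40 mL, and 1.0 mL was added per tube. Tubes were incubated overnight at 37 °C. MIC was the lowest concentration with no growth.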

[11] = test system: Staphylococcus epidermidis; experiment: Antimicrobial activity against Staphylococcus epidermidis RCMB 010024 after overnight incubation by macro-tube dilution technique; outline: as §3
Bacillus subtilis [12] = experiment: Antimicrobial activity against Bacillus subtilis RCMB 010063 after overnight incubation by macro-tube dilution technique; outline: as §3
Proteus vulgaris [13] = experiment: Antimicrobial activity against Proteus vulgaris RCMB 010085 after overnight incubation by macro-tube dilution technique; outline: as §3
Klebsiella pneumoniae [14] = experiment: Antimicrobial activity against Klebsiella pneumoniae RCMB 010093 after overnight incubation by macro-tube dilution technique; outline: as §3
Shigella flexneri [15] = experiment: Antimicrobial activity against Shigella flexneri RCMB 0100542 after overnight incubation by macro-tube dilution technique; outline: as §3
Aspergillus fumigatus [16] = experiment: Antimicrobial activity against Aspergillus fumigatus RCMB 02564 after 72 hrs by macro-tube dilution technique; conditions: RCMB 02564, 72 h
Outline: (§4)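 Twofold macro-tube dilution following NCCLS guidance, run in malt extract broth. 10 mg compound in 2.0 mL DMSO in tube 1 was serially diluted 1:1 through tube 14 into 1.0 mL broth; tube 15 was the control. Culture was suspended to turbidity in 5.0 mL broth, 0.2 mL was diluted into 40 mL, and 1.0 mL was added per tube. Incubation was 72 h at 30 °C. MIC was the lowest concentration with no growth.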

Aspergillus clavatus [17] = experiment: Antimicrobial activity against Aspergillus clavatus RCMB 02593 after 72 hrs by macro-tube dilution technique; conditions: RCMB 02593, 72 h; outline: as §4
Candida albicans [18] = experiment: Antimicrobial activity against Candida albicans RCMB 05035 after 72 hrs by macro-tube dilution technique; conditions: RCMB 05035, 72 h; outline: as §4

SMILES	zone of inhibition at 5000 µg/mL (Staphylococcus aureus [1]) [mm]	zone of inhibition at 5000 µg/mL [2] [mm]	zone of inhibition at 5000 µg/mL (Bacillus subtilis [3]) [mm]	zone of inhibition at 5000 µg/mL (Proteus vulgaris [4]) [mm]	zone of inhibition at 5000 µg/mL (Klebsiella pneumoniae [5]) [mm]	zone of inhibition at 5000 µg/mL (Shigella flexneri [6]) [mm]	zone of inhibition at 5000 µg/mL (Aspergillus fumigatus [7]) [mm]	zone of inhibition at 5000 µg/mL (Aspergillus clavatus [8]) [mm]	zone of inhibition at 5000 µg/mL (Candida albicans [9]) [mm]	MIC (Staphylococcus aureus [10]) [µg/mL]	MIC [11] [µg/mL]	MIC (Bacillus subtilis [12]) [µg/mL]	MIC (Proteus vulgaris [13]) [µg/mL]	MIC (Klebsiella pneumoniae [14]) [µg/mL]	MIC (Shigella flexneri [15]) [µg/mL]	MIC (Aspergillus fumigatus [16]) [µg/mL]	MIC (Aspergillus clavatus [17]) [µg/mL]	MIC (Candida albicans [18]) [µg/mL]
COc1ccc(C(=O)/C=C/c2ccc(Oc3ccc4ccccc4n3)cc2)cc1	8.7	10.6	0	0	7.2	0	10.7	11.5	0									
Clc1ccc(-c2nn(-c3ccccc3)cc2/C=N/Nc2ccc3ccccc3n2)cc1	24.5	25.7	27.6	21.4	22.9	21.8	21.5	19.8	24.9	0.97 (≈ 2.29 µM)	3.9 (≈ 9.2 µM)	0.97 (≈ 2.29 µM)	3.9 (≈ 9.2 µM)	3.9 (≈ 9.2 µM)	3.9 (≈ 9.2 µM)	15.6 (≈ 36.9 µM)	7.81 (≈ 18.4 µM)	3.9 (≈ 9.2 µM)
N#Cc1c(-c2cccc(Cl)c2)nn(-c2ccc3ccccc3n2)c1N	10.3	11.6	13.3	0	0	0	12.3	13.2	15.2									
COc1ccc(C2=NNC(c3ccc(Oc4ccc5ccccc5n4)cc3)C2)cc1 (centres undefined)	16.2	18.6	19.4	16.2	0	15.4	15.6	12.8	11.6									
Cc1ccc(-c2nn(-c3ccccc3)cc2/C=N/Nc2ccc3ccccc3n2)cc1	20.3	20.7	22.4	16.2	17.6	18.3	20.5	18.3	22.1	1.95 (≈ 4.83 µM)	0.98 (≈ 2.43 µM)	0.49 (≈ 1.21 µM)	31.2 (≈ 77.4 µM)	7.81 (≈ 19.4 µM)	7.81 (≈ 19.4 µM)	0.98 (≈ 2.43 µM)	7.81 (≈ 19.4 µM)	0.49 (≈ 1.21 µM)
C(=N\Nc1ccc2ccccc2n1)/c1cn(-c2ccccc2)nc1-c1ccccc1	22.2	23.4	23.2	20.2	21.2	20.1	17.5	18.4	19.6	3.9 (≈ 10 µM)	3.9 (≈ 10 µM)	1.97 (≈ 5.06 µM)	7.81 (≈ 20.1 µM)	3.9 (≈ 10 µM)	7.81 (≈ 20.1 µM)	7.81 (≈ 20.1 µM)	15.6 (≈ 40.1 µM)	7.81 (≈ 20.1 µM)
CSc1nn(-c2ccc3ccccc3n2)c(N)c1C#N	18.9	16.2	19.8	12.3	15.3	16.2	15.7	15.9	16.8									
COc1ccc(C2=NN(c3ccccc3)C(c3ccc(Oc4ccc5ccccc5n4)cc3)C2)cc1 (centres undefined)	12.1	13.1	0	13.5	15.9	14.4	16.2	14.5	11.6									
CCOC(=O)c1c(SC)nn(-c2ccc3ccccc3n2)c1N	15.8	17.8	19.8	0	0	0	18.7	19.3	20.3							7.81 (≈ 23.8 µM)	7.81 (≈ 23.8 µM)	1.95 (≈ 5.94 µM)
Clc1ccccc1C1CC(c2ccc(Oc3ccc4ccccc4n3)cc2)=NN1c1ccccc1 (centres undefined)	14.8	0	16.4	12.4	13.3	0	12.3	0	9.3									
COc1ccc(C2CC(c3ccc(Oc4ccc5ccccc5n4)cc3)=NN2)cc1 (centres undefined)	13.1	14.6	13.7	14.3	16.2	14.3	13.5	14.2	12.1									
